Source: ChEMBL document CHEMBL3826914, “Selective photodepletion of malignant T cells in extracorporeal photopheresis with selenorhodamine photosensitizers” (Bioorg Med Chem, 2016)
pEC50: −log10 of the molar value. The source made the active and inactive calls. No cut-off for these calls is given here.

Tests used:
HuT78 [1] = experiment: Phototoxicity against human HUT78 cells assessed as reduction in cell viability preincubated for 1 hr in dark before exposure to 1 J/cm2 irradiation after 48 hrs by MTT assay; type: functional, cell-based
Outline: (§1)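 HUT-78 cells in RPMI 1640 with 10% FBS, 1% HEPES and 1% penicillin-streptomycin were plated at 7.5×10^4 per well and grown 24 h. Dye was added to final 5×10^-8 to 5×10^-7 M, then 1 h in the dark. Plates were kept dark or irradiated with a 633 ± 2 nm dye laser at ~3.2 mW cm^-2 to 0.5, 1.0 or 2.0 J cm^-2. Medium was replaced, 48 h at 37 °C, then MTT read at 570 nm. Triplicate runs; EC50/LD50 by sigmoidal variable-slope fit.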

[2] = Dark toxicity against human HUT78 cells assessed as reduction in cell viability preincubated for 1 hr in dark after 48 hrs by MTT assay; type: cell-based; settings: read-out: LD50; outline: as §1
[3] = Drug extrusion in human CD3 positive cells assessed as change in mean fluorescence intensity at 5 x 10^-8 M preincubated for 20 mins followed by growth in photosensitizer-free media for 30 mins by flow cytometric analysis relative to control; type: cell-based; settings: 0.5 h, 0.05 µM
[4] = Drug extrusion in human CD4 positive cells assessed as change in mean fluorescence intensity at 5 x 10^-8 M preincubated for 20 mins followed by growth in photosensitizer-free media for 30 mins by flow cytometric analysis relative to control; type: cell-based; settings: 0.5 h, 0.05 µM
[5] = Drug extrusion in human CD8 positive cells assessed as change in mean fluorescence intensity at 5 x 10^-8 M preincubated for 20 mins followed by growth in photosensitizer-free media for 30 mins by flow cytometric analysis relative to control; type: cell-based; settings: 0.5 h, 0.05 µM
[6] = Drug extrusion in SEB-stimulated human CD25 positive cells assessed as change in mean fluorescence intensity at 5 x 10^-8 M preincubated for 20 mins followed by growth in photosensitizer-free media for 30 mins by flow cytometric analysis relative to control; settings: 0.5 h, 0.05 µM
[7] = Drug extrusion in SEB-stimulated human CD25 negative cells assessed as change in mean fluorescence intensity at 5 x 10^-8 M preincubated for 20 mins followed by growth in photosensitizer-free media for 30 mins by flow cytometric analysis relative to control; settings: 0.5 h, 0.05 µM
[8] = Drug uptake in SEB-stimulated human CD25 positive cells assessed as mean fluorescence intensity at 5 x 10^-8 M preincubated for 20 mins followed by growth in photosensitizer-free media for 30 mins by flow cytometric analysis relative to control; settings: 0.5 h, 0.05 µM
[9] = Drug uptake in SEB-stimulated human CD25 negative cells assessed as mean fluorescence intensity at 5 x 10^-8 M preincubated for 20 mins followed by growth in photosensitizer-free media for 30 mins by flow cytometric analysis relative to control; settings: 0.5 h, 0.05 µM
HuT78 [10] = experiment: (§2) Phototoxicity in GFP expressing human HUT78 cells co-cultured with human PBMC cells assessed as cell survival at 7.5 x 10^-8 M preincubated 20 mins in photosensitizer media followed by growth in photosensitizer-free media for 30 mins measured 18 hrs after exposure to 5 J/cm2 irradiation by FACS analysis; type: functional; settings: HuT78, light or radiation study, read-out: Survival
Outline: (§3)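 Non-stimulated PBMCs from healthy donors (Ficoll-separated) were mixed 5:1 with GFP-transfected, sorted (>98%) HUT-78 cells. Cells took up 7.5×10^-8 M photosensitizer for 20 min, then spent 30 min in dye-free medium. They were exposed to 5 J cm^-2 light (600 nm LED) with rotation at 180 rpm. Survival was gated by FACS (GFP, CD3, CD4, CD8) 18 h later versus non-irradiated controls. Triplicate; mean ± SEM.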

[11] = as §2, with “Phototoxicity human CD3 positive cells co-cultured with” for “Phototoxicity in”, “HUT78” for “HUT78 cells co-cultured with human PBMC”; type: cell-based; settings: read-out: Survival; outline: as §3
[12] = as §2, with “Phototoxicity human CD4 positive cells co-cultured with” for “Phototoxicity in”, “HUT78” for “HUT78 cells co-cultured with human PBMC”; type: cell-based; settings: read-out: Survival; outline: as §3
[13] = as §2, with “Phototoxicity human CD8 positive cells co-cultured with” for “Phototoxicity in”, “HUT78” for “HUT78 cells co-cultured with human PBMC”; type: cell-based; settings: read-out: Survival; outline: as §3
HuT78 [14] = experiment: Phototoxicity against human HUT78 cells assessed as reduction in cell viability preincubated for 1 hr in dark at 5 x 10^-8M before exposure to 0.5 to 2 J/cm2 irradiation after 48 hrs by MTT assay; type: functional, cell-based; outline: as §1
HuT78 [15] = experiment: Drug uptake in GFP expressing human HUT78 cells co-cultured with non-stimulated human PBMC cells assessed as change in mean fluorescence intensity at 7.5 x 10^-8 M after 20 mins followed by growth in photosensitizer-free media for 30 mins by flow cytometric analysis relative to control; type: cell-based; settings: hut78, 0.5 h, 0.075 µM
[16] = Drug extrusion in SEB-stimulated human CD25 positive cells assessed as mean fluorescence intensity at 5 x 10^-8 M preincubated for 20 mins followed by growth in photosensitizer-free media for 30 mins by flow cytometric analysis relative to control; settings: 0.5 h, 0.05 µM
[17] = Drug extrusion in SEB-stimulated human CD25 negative cells assessed as mean fluorescence intensity at 5 x 10^-8 M preincubated for 20 mins followed by growth in photosensitizer-free media for 30 mins by flow cytometric analysis relative to control; settings: 0.5 h, 0.05 µM
ABCB1 [18] = experiment: Permeability from apical to basolateral side in dog MDCK2-MDR1 cells expressing ABCB1 at 5 uM after 30 mins in presence of compound 15 by LC-MS/MS analysis; type: ADME, cell-based, Canis lupus familiaris, MDCK-II; settings: MDCK-MDR1, with compound 15 (concentration not stated), read-out: permeability
Outline: (§4)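 MDR1-transfected MDCKII cells (passage 16–42) were seeded at 50,000 cells cm^-2 on Transwell filters and used on day 6. Monolayers were rinsed in DPBS with 10^-2 M HEPES, pH 7.4, at 37 °C. They were preincubated 30 min in 4.3 mg/mL BSA/DPBSH with or without 5×10^-6 M P-gp inhibitor. 5 μM dye was added apically or basolaterally and samples taken after 1 h at 37 °C with nutation. Quantitation was by LC-MS/MS; P_passive is the mean of P_AB and P_BA under full inhibition. Mean ± SD.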

ABCB1 [19] = experiment: Permeability from apical to basolateral side in dog MDCK2-MDR1 cells expressing ABCB1 at 5 uM after 30 mins in absence of compound 15 by LC-MS/MS analysis; type: ADME, cell-based, Canis lupus familiaris, MDCK-II; settings: MDCK-MDR1, read-out: permeability; outline: as §4
ABCB1 [20] = experiment: Permeability from basolateral to apical side in dog MDCK2-MDR1 cells expressing ABCB1 at 5 uM after 30 mins in presence of compound 15 by LC-MS/MS analysis; type: ADME, cell-based, Canis lupus familiaris, MDCK-II; settings: MDCK-MDR1, with compound 15 (concentration not stated), read-out: permeability; outline: as §4
ABCB1 [21] = experiment: Permeability from basolateral to apical side in dog MDCK2-MDR1 cells expressing ABCB1 at 5 uM after 30 mins in absence of compound 15 by LC-MS/MS analysis; type: ADME, cell-based, Canis lupus familiaris, MDCK-II; settings: MDCK-MDR1, read-out: permeability; outline: as §4
ABCB1 [22] = experiment: Passive permeability in dog MDCK2-MDR1 cells expressing ABCB1 at 5 uM after 30 mins in presence of compound 15 by LC-MS/MS analysis; type: ADME, cell-based, Canis lupus familiaris, MDCK-II; settings: MDCK-MDR1, with compound 15 (concentration not stated), read-out: permeability; outline: as §4
[23] = Drug uptake in human HUT78 cell mitochondria by MTG-based bright field microscopic analysis; type: ADME
Outline: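 HUT-78 cells (5×10^5 in 0.5 mL medium) were incubated 15 min with 2×10^-7 M dye together with 5×10^-7 M MitoTracker Green. They were centrifuged and analysed by ImageStream imaging flow cytometry, with MTG excited at 488 nm (480–560 nm channel) and dye excited at 561 nm (642–745 nm channel). Colocalisation was given as the bright detail similarity score, mean ± SD over cells.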

HuT78 [24] = settings: human, hut78, 0.5 h, 0.075 µM
HuT78 [25] = settings: human, hut78, 0.5 h, 0.075 µM; remark: listed apart in the source

Question: With `S=C(c1ccc(C2=c3cc4c5c(c3[Se]c3c2cc2c6c3CCCN6CCC2)CCC[N+]=5CCC4)s1)N1CCCCC1.[Cl-]` as the molecule, how does the Activity (HuT78 [1]) read?
Answer: The Activity was “Dose-dependent effect”.

Question: And the pEC50 (HuT78 [1]; HuT78, light or radiation study)?
Answer: The pEC50 was 7.46.

Question: And the CC50 at 48 h [2]?
Answer: Its CC50 at 48 h is 1080 nM.

Question: What about the Activity [3] of the same molecule?
Answer: Its Activity is 33.1%.

Question: What about the Activity [4] of the same molecule?
Answer: Its Activity is 36.1%.

Question: What about the Activity [5] of the same molecule?
Answer: The Activity was 59.2%.

Question: What about the Activity [6] of the same molecule?
Answer: Its Activity is 16.8%.

Question: What about the Activity [7] of the same molecule?
Answer: The Activity was 35.2%.

Question: What about the Flu intensity [8] of the same molecule?
Answer: Its Flu intensity is 83300 a.u.

Question: And the Flu intensity [9]?
Answer: The Flu intensity was 25500 a.u.

Question: What about the viability at 0.075 µM (HuT78 [10]) of the same molecule?
Answer: Its viability at 0.075 µM is 0%.

Question: And the viability at 18 h, 0.075 µM [11]?
Answer: Its viability at 18 h, 0.075 µM is 5.8%.

Question: And the viability at 18 h, 0.075 µM [12]?
Answer: Its viability at 18 h, 0.075 µM is 1.5%.

Question: And the viability at 18 h, 0.075 µM [13]?
Answer: Its viability at 18 h, 0.075 µM is 11.3%.

Question: What about the Activity (HuT78 [14]) of the same molecule?
Answer: The Activity was “Active”.

Question: What about the Activity (HuT78 [15]) of the same molecule?
Answer: The Activity was 28.1%.

Question: And the Flu intensity [16]?
Answer: The Flu intensity was 69000 a.u.

Question: And the Flu intensity [17]?
Answer: Its Flu intensity is 16600 a.u.

Question: What about the Papp A→B at 0.5 h, 5 µM (ABCB1 [18]) of the same molecule?
Answer: The Papp A→B at 0.5 h, 5 µM was 0.051 ×10⁻⁶ cm/s.

Question: And the Papp A→B at 0.5 h, 5 µM (ABCB1 [19])?
Answer: The Papp A→B at 0.5 h, 5 µM was 0.03 ×10⁻⁶ cm/s.

Question: What about the Papp B→A at 0.5 h, 5 µM (ABCB1 [20]) of the same molecule?
Answer: Its Papp B→A at 0.5 h, 5 µM is 0.057 ×10⁻⁶ cm/s.

Question: What about the Papp B→A at 0.5 h, 5 µM (ABCB1 [21]) of the same molecule?
Answer: Its Papp B→A at 0.5 h, 5 µM is 1.8 ×10⁻⁶ cm/s.

Question: And the Papp at 0.5 h, 5 µM (ABCB1 [22])?
Answer: Its Papp at 0.5 h, 5 µM is < 0.1 ×10⁻⁶ cm/s.

Question: And the Drug uptake [23]?
Answer: Its Drug uptake is “Active”.

Question: And the Flu intensity (HuT78 [24])?
Answer: The Flu intensity was 81000 a.u.

Question: And the Flu intensity (HuT78 [25])?
Answer: Its Flu intensity is 66000 a.u.
